Results pooled from the literature.
Lines come from different studies, so protocols differ.
Target: Casein kinase I isoform gamma-2 (CSNK1G2, Homo sapiens, UniProt P78368)

| Compound | assay | setting | quantity | value |
| --- | --- | --- | --- | --- |
| C[C@H]1CC[C@H](n2c3cnccc3c3cnc(Nc4ccc5c(n4)CCN(C(=O)CO)C5)nc32)CC1 | cell-free assay | 1 µM | remaining signal | 98% |
| CC#CC(=O)N1CCC[C@H]1c1nc(-c2ccc(C(=O)Nc3ccccn3)cc2)c2c(N)nccn12 | enzyme activity, inhibitor | 1 µM | inhibition | 9% |
| C1=C/COCc2cc(ccc2OCCN2CCCC2)Nc2nccc(n2)-c2cccc(c2)COC/1 | cell-free assay | 0.1 µM | remaining signal | 92% |
| N#Cc1ccc2nc(Nc3ccc(N4CCOCC4)c(Cl)c3)[nH]c2c1 | thermal stability, DSF | 30 µM | ΔTm | 3.6 °C |
| CCCCC(=O)Nc1ccc(-c2ccc3ncn(CCC)c(=O)c3c2)cn1 | binding, competition with immobilised ligand | 0.5 µM | remaining binding | 91% |
| CC(C)S(=O)(=O)c1ccc2nccc(Nc3ccc4sc(C5CCCC5)nc4c3)c2c1 | enzyme activity, inhibitor | 1 µM | activity vs control | 100% |
| CO[C@@H]1[C@H](N(C)C(=O)c2ccccc2)C[C@H]2O[C@]1(C)n1c3ccccc3c3c4c(c5c6ccccc6n2c5c31)C(=O)NC4 | enzyme activity, inhibitor | 1 µM | inhibition | 4% |
| N#Cc1ccc(NC(=O)Nc2ccccc2)cc1 | cell-free assay, competition with immobilised ligand | 25 µM | remaining binding | 100% |
| Cc1cc(O)c(-c2ccc([C@@H](C)CN(C)C)cc2)c2c1[nH]c(=O)c1sccc12 | enzyme activity, inhibitor | 0.1 µM | inhibition | -6.66% |
| CN1CCN(C(=O)c2ccc(NC(=O)Nc3ccc(N(C)c4ccnc(Nc5ccc(CS(C)(=O)=O)cc5)n4)cc3)cc2)CC1 | binding | 1 µM | remaining binding | 100% |
| COc1ccc2oc(-c3ccc4nc(N)oc4c3)c/c(=N\c3ccccc3NC(=O)CCN)c2c1 | binding | 1 µM | remaining binding | 95% |
| C#Cc1cnc(Nc2ccnc(CO)c2)nc1Nc1ccccc1S(C)(=O)=NC#N (stereo not drawn) | cell-free assay | 1 µM | remaining signal | 65% |
